Key:
[1] = system: Vβ6+ CD4+ T cells in lung and BAL; test: TCR Vβ6 expression on CD4+ T cells after BeO exposure; assay type: in vivo, HLA-DP2 Tg FVB/N mice
Outline: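 HLA-DP2 Tg FVB/N mice, 6–8 weeks old, were anesthetized with isoflurane and given 100 μg BeO by oropharyngeal aspiration on days 0, 1, 2, 14, 15, 18 and 19, then sacrificed on day 21. BAL used three 0.5 ml PBS instillations, pooled from 20 mice. Lungs were collagenase-digested (1 mg/ml, 30 min, 37°C). Cells were stained with a seven-mAb anti-Vβ panel, and small versus blasting lymphocytes were gated by forward/side scatter.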

[2] = system: HLA-DP2 variants with substitutions at positions 26, 68 and 69 of the β-chain; assay type: cell-based, human
Outline: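 Human AV22 and murine Vβ6⁺ transfectomas were given BeSO₄ presented by fibroblasts expressing wild-type HLA-DP2 or β-chain variants carrying alanine, glutamine or lysine at positions 26, 68 or 69. Be-induced IL-2 (pg/ml) was measured by ELISA.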

[3] = BAL cells pooled from 20 BeO-exposed HLA-DP2 Tg mice

| Compound | frequency of CD4+ T cells expressing Vβ6, blasting (large forward scatter) T cells [1, 3] | frequency of CD4+ T cells expressing Vβ6, small lymphocyte gate [1, 3] | percentage of BAL CD4+ T cells expressing Vβ6 ([1]; BAL of BeO-exposed mice, overall value given in text, unexposed lung 11.1%) | Be-induced IL-2 secretion with the EA68 HLA-DP2 β-chain variant ([2]; AV22 transfectoma (Figure 4B)) | Be-induced IL-2 secretion with amino acid substitutions at positions 26, 68 and 69 of the HLA-DP2 β-chain ([2]; human TCR AV22 and five murine T cell transfectomas, alanine, glutamine or lysine substitutions (Figure 4B)) |
| --- | --- | --- | --- | --- | --- |
| [Be]=[O] [BeO, Be oxide] | 22.5% | 13.7% | 16.8% |  |  |
| O=S(=O)([O-])[O-].[Be+2] [BeSO4] |  |  |  | partial reduction in IL-2 secretion | abrogated Be-induced IL-2 secretion |

Reference: paper PMC4698108 (Mucosal immunology, 2015)
